Laboratory results reported in paper PMC6400527 (The Journal of General Physiology, 2019).
Like-named read-outs stand apart in the source and are kept apart here. Values belong to the compound of their own block, whether it stands above or below them.

Columns and labels:
[1] = tested on: gA^−(13) channels in DC18:1PC/n-decane bilayer; test: gA single-channel electrophysiology, gA−; format: biochemical; conditions: mean ± SE, n = 3–4
Outline: (§1)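 Bilayer of DC18:1PC in n-decane formed across a 1–1.5 mm Teflon hole. It was co-doped with AgA(15) (total a few pM) and gA−(13) (~10-fold higher). Test compound from DMSO stock was added to both sides at increasing concentrations. Patches were isolated with 20–40 µm punch electrodes in 1 M NaCl, 10 mM HEPES pH 7, 25 ± 1°C, ±200 mV. Signals were filtered at 5 kHz, sampled at 20 kHz, then filtered at 200–500 Hz. Events were detected by a transition-based algorithm. Lifetimes came from single-exponential fits of survivor histograms, normalized to no-drug lifetimes in the same experiment. n = 3–4.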

[2] = tested on: AgA(15) channels in DC18:1PC/n-decane bilayer; test: gA single-channel electrophysiology, AgA; format: biochemical; conditions: mean ± SE, n = 3–4
Outline: as §1

[3] = Bilayer elastic coefficient HB / property altered, from lifetimes of gA−; conditions: for bilayer property primarily altered: single-channel electrophysiology; for decrease of HB (bilayer elastic coefficient): 100 µM, HB of unmodified bilayer ∼22 kBT/nm^2
[4] = ref Karson et al., 1993; Bolo et al., 2000; cited from earlier work
[5] = target: [Ala^1]gA, 15-amino-acid analogue of gramicidin A; test: single-channel electrophysiology
[6] = target: [Ala^1]gA, 15-amino-acid analogue of gramicidin A; test: single-channel electrophysiology; remark: listed apart in the source
[7] = target: [Ala^1]gA, 15-amino-acid analogue of gramicidin A; test: single-channel electrophysiology; remark: listed apart in the source
[8] = target: [Ala^1]gA, 15-amino-acid analogue of gramicidin A; test: single-channel electrophysiology; remark: listed apart in the source
[9] = target: [Ala^1]gA, 15-amino-acid analogue of gramicidin A; test: single-channel electrophysiology; remark: listed apart in the source
[10] = target: [Ala^1]gA, 15-amino-acid analogue of gramicidin A; test: single-channel electrophysiology; remark: listed apart in the source
[11] = target: des-(D-Val-Gly)gA^−, chain-shortened enantiomer of gramicidin A; test: single-channel electrophysiology
[12] = target: des-(D-Val-Gly)gA^−, chain-shortened enantiomer of gramicidin A; test: single-channel electrophysiology; remark: listed apart in the source
[13] = target: des-(D-Val-Gly)gA^−, chain-shortened enantiomer of gramicidin A; test: single-channel electrophysiology; remark: listed apart in the source
[14] = target: des-(D-Val-Gly)gA^−, chain-shortened enantiomer of gramicidin A; test: single-channel electrophysiology; remark: listed apart in the source
[15] = target: des-(D-Val-Gly)gA^−, chain-shortened enantiomer of gramicidin A; test: single-channel electrophysiology; remark: listed apart in the source
[16] = target: des-(D-Val-Gly)gA^−, chain-shortened enantiomer of gramicidin A; test: single-channel electrophysiology; remark: listed apart in the source

Compound: CN(C)CCC=C1c2ccccc2CCc2ccccc21 [Amitriptyline]
τAD,13/τcntrl,13 (normalized gA−(13) lifetime) ([1]; 100 µM): 1.6 ± 0.1
τAD,15/τcntrl,15 (normalized AgA(15) lifetime) ([2]; 100 µM): 1.5 ± 0.1
bilayer property primarily altered [3]: intrinsic curvature

Compound: CN(C)CCCC1(c2ccc(F)cc2)OCc2cc(C#N)ccc21 (centres unmarked) [Citalopram (R−), Citalopram]
τAD,13/τcntrl,13 (normalized gA−(13) lifetime) ([1]; 250 µM): 1.8 ± 0.1
τAD,15/τcntrl,15 (normalized AgA(15) lifetime) ([2]; 250 µM): 1.78 ± 0.04

Compound: CN(C)CCCC1(c2ccc(F)cc2)OCc2cc(C#N)ccc21 (centres unmarked) [Citalopram (S+), Citalopram]
τAD,13/τcntrl,13 (normalized gA−(13) lifetime) ([1]; 250 µM): 2.0 ± 0.2
τAD,15/τcntrl,15 (normalized AgA(15) lifetime) ([2]; 250 µM): 1.9 ± 0.2

Compound: CN(C)CCCC1(c2ccc(F)cc2)OCc2cc(C#N)ccc21 (centres unmarked) [Citalopram]
bilayer property primarily altered [3]: intrinsic curvature

Compound: CNCCC(Oc1ccc(C(F)(F)F)cc1)c1ccccc1 (centres unmarked) [Fluoxetine (R−), Fluoxetine]
τAD,13/τcntrl,13 (normalized gA−(13) lifetime) ([1]; 100 µM): 3.1 ± 0.6
τAD,15/τcntrl,15 (normalized AgA(15) lifetime) ([2]; 100 µM): 2.3 ± 0.3
decrease of HB (bilayer elastic coefficient) [3]: ~3.0 ± 0.3 kBT/nm^2

Compound: CNCCC(Oc1ccc(C(F)(F)F)cc1)c1ccccc1 (centres unmarked) [Fluoxetine (S+), Fluoxetine]
τAD,13/τcntrl,13 (normalized gA−(13) lifetime) ([1]; 100 µM): 2.9 ± 0.4
τAD,15/τcntrl,15 (normalized AgA(15) lifetime) ([2]; 100 µM): 2.3 ± 0.3
decrease of HB (bilayer elastic coefficient) [3]: ~2.3 ± 0.5 kBT/nm^2

Compound: CNCCC(Oc1ccc(C(F)(F)F)cc1)c1ccccc1 (centres unmarked) [Fluoxetine]
bilayer property primarily altered [3]: bilayer elasticity
concentration in brain [4]: up to 10 µM

Compound: CN(C)CCCN1c2ccccc2CCc2ccccc21 [Imipramine]
τAD,13/τcntrl,13 (normalized gA−(13) lifetime) ([1]; 100 µM): 1.5 ± 0.1
τAD,15/τcntrl,15 (normalized AgA(15) lifetime) ([2]; 100 µM): 1.4 ± 0.1
decrease of HB (bilayer elastic coefficient) [3]: ~1.3 ± 0.9 kBT/nm^2
bilayer property primarily altered [3]: intrinsic curvature

normalised single-channel (dimer) lifetime τ (AD,15)/τ (cntrl,15) [5]: 1.4
normalised single-channel (dimer) lifetime τ (AD,15)/τ (cntrl,15) [6]: 2.3
normalised single-channel (dimer) lifetime τ (AD,15)/τ (cntrl,15) [7]: 1.5
normalised single-channel (dimer) lifetime τ (AD,15)/τ (cntrl,15) [8]: 1.78
normalised single-channel (dimer) lifetime τ (AD,15)/τ (cntrl,15) [9]: 2.3
normalised single-channel (dimer) lifetime τ (AD,15)/τ (cntrl,15) [10]: 1.9
Compound: [Ala^1]gA, 15-amino-acid analogue of gramicidin A (peptide)

normalised single-channel (dimer) lifetime τ (AD,13)/τ (cntrl,13) [11]: 1.5
normalised single-channel (dimer) lifetime τ (AD,13)/τ (cntrl,13) [12]: 2.9
normalised single-channel (dimer) lifetime τ (AD,13)/τ (cntrl,13) [13]: 1.6
normalised single-channel (dimer) lifetime τ (AD,13)/τ (cntrl,13) [14]: 1.8
normalised single-channel (dimer) lifetime τ (AD,13)/τ (cntrl,13) [15]: 3.1
normalised single-channel (dimer) lifetime τ (AD,13)/τ (cntrl,13) [16]: 2
Compound: des-(D-Val-Gly)gA^−, chain-shortened enantiomer of gramicidin A (peptide)
